Holding throughout (assay type): binding
One assay deals with T1, p53-peptide/14-3-3γ (Homo sapiens, UniProt P61981).
T1 sequence (P61981 1-247): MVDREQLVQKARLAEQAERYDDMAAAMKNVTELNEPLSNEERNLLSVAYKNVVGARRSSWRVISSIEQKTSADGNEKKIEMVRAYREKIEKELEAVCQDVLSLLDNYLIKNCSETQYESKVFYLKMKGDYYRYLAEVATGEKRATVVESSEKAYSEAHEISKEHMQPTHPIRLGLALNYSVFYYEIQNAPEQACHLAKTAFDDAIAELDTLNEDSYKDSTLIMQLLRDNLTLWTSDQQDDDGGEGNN
Put plainly: FA compound titration, selectivity: p53-peptide and 14-3-3γ. Particulars: 0.3 μM 14-3-3γ, 10 nM peptide.

The target of another assay is T2, ERα-peptide/14-3-3γ (Homo sapiens, UniProt P61981).
T2 sequence (P61981 1-247): T1 sequence (P61981 1-247)
The assay is described as follows: FA compound titration, selectivity: ERα-peptide and 14-3-3γ. Particulars: 0.1 μM 14-3-3γ, 10 nM peptide.

The target of another assay is T3, TAZ-peptide/14-3-3γ (Homo sapiens, UniProt P61981).
T3 sequence (P61981 1-247): T1 sequence (P61981 1-247)
Put plainly: FA compound titration, selectivity: TAZ-peptide and 14-3-3γ. As to conditions: 0.1 μM 14-3-3γ, 10 nM peptide.

Assay [1] has as its target T4, p65_45/14-3-3γ (Homo sapiens, UniProt P61981+Q04206). The assay is described as follows: Fluorescence anisotropy. Particulars: 50 μM 14-3-3γ, 100 nM p65_45. Background: Fluorescence polarisation rises when a labelled molecule tumbles more slowly, as on binding a larger partner.
The target of another assay is p65_45/14-3-3σΔC complex (Homo sapiens, UniProt P31947+Q04206, E49R). Put plainly: X-ray crystal soaking of fragments into p65_45/14-3-3σΔC crystals. Particulars: soak 10 mM compound, 7 days; imine bond to Lys122 of 14-3-3. In a few lines: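 His-tag-free 14-3-3σΔC (12 mg/mL) was complexed overnight 1:2 with N-acetyl, C-amide p65 pSer45 peptide in 20 mM HEPES pH 7.5, 2 mM MgCl2, 2 mM β-mercaptoethanol. Crystals grew in hanging drops (95 mM HEPES pH 7.5, 27–28% PEG400, 190 mM CaCl2, 5% glycerol). Test compound from DMSO stock was added to final 10 mM (≤1% DMSO) for 7 days. Crystals were flash-frozen; binding was judged from 2Fo-Fc density.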

The target of assay [2] is T4, p65_45/14-3-3γ. The assay is described as follows: Fluorescence anisotropy. Particulars: fold-change of apparent KD in comparison to a DMSO control, 1 mM fragment.

Molecules are shown by their SMILES.

Chain of p65_45/14-3-3σΔC complex (P31947 1-231, other chains not shown): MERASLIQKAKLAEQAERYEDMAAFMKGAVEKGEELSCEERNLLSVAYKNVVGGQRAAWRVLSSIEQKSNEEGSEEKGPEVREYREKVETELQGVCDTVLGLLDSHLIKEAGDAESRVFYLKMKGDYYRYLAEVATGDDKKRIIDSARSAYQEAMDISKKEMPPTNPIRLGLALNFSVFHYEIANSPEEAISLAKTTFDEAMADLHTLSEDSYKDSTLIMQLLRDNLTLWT

Regarding `O=Cc1ccc(S(=O)(=O)N2CCNc3ccccc32)cc1` [24j], on p53-peptide/14-3-3γ, the “ternary complex formation with p53” value was “no ternary complex formation was detected”. Besides, on ERα-peptide/14-3-3γ, the “ternary complex formation with ERα” value is given as “no ternary complex formation was detected”. In addition, the “ternary complex formation with TAZ” value at TAZ-peptide/14-3-3γ is reported as “no ternary complex formation was detected”.

With `O=Cc1ccc([N+](=O)[O-])c(N2CCC(O)CC2)c1` [13f], on p65_45/14-3-3γ [1], the “ternary complex formation in FA compound titration (in words)” value (“ternary complex formation … (in words)” below) was “did not elicit significant ternary complex formation”. At p65_45/14-3-3σΔC complex, the “binding of the fragment in X-ray crystal soaking experiments” value (“binding of the fragment” below) is on record as “significant electron density coverage”.

In the case of `COC1CCCN(c2cc(C=O)ccc2[N+](=O)[O-])C1` (stereo not shown) [13e], the “ternary complex formation … (in words)” value on p65_45/14-3-3γ [1] is given as “did not elicit significant ternary complex formation”. The “binding of the fragment” value at p65_45/14-3-3σΔC complex is reported as “significant electron density coverage”.

Take `O=Cc1ccc([N+](=O)[O-])c(OC(=O)C2CCC2)c1` [10a]: the “binding of the fragment” value at p65_45/14-3-3σΔC complex is listed as “bound to Lys122”.

With `O=Cc1ccc([N+](=O)[O-])c(N2CCCC(O)C2)c1` (stereo not shown) [13l], the “ternary complex formation … (in words)” value at p65_45/14-3-3γ [1] was “did not elicit significant ternary complex formation”. Also, at p65_45/14-3-3σΔC complex, the “binding of the fragment” value is recorded as “significant electron density coverage”.

`O=Cc1ccc(S(=O)(=O)N2CCC(N3CCCC3)CC2)cc1` [23m]: the “SF (stabilization factor)” value on p65_45/14-3-3γ [2] was found to be 4.5 fold.

As for `O=Cc1ccc(-n2ccnc2Br)nc1` [16d], the “ternary complex formation … (in words)” value at p65_45/14-3-3γ [1] is “induced an increase in anisotropy”. Moreover, the “binding of the fragment” value on p65_45/14-3-3σΔC complex is “detected in the electron density map”.

The values above are taken from article PMC8237268 (Journal of Medicinal Chemistry, 2021).
